Laboratory results: PMC7311273 (Nuclear medicine and biology, 2020)
Values joined by “and” are separate entries in the source; they are usually repeats but may differ in a detail not shown here. Identical values can stand only once. “Also recorded” adds a separate entry of the source.

Tests used:
[1] = competition with equimolar amounts of ligands with gallium, cited from earlier work
[2] = normal CD-1 IGS male mice, 60 min; cited from earlier work
[3] = Subject tolerability to radiotracer administration; assay type: in vivo, human
[4] = test system: prostate cancer osseous metastases; assay type: in vivo, human
Summary of the method: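 Tracer given IV to men with prostate cancer and known or suspected bone metastases. 60-min dynamic PET from injection over a known or suspected lesion site, then skull-base to mid-thigh PET/CT at ~90 and 180 min. SUVpeak from 1 cm spheres on lesions, blood pool and normal bone. List-mode data subsampled to emulate lower activities (10 replicates, TOF OSEM, 4-mm voxels). Lesion SNR = Lmax/Lmax SD, decay-corrected.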

[5] = Normal organ dosimetry from whole body PET and urine collection, OLINDA/EXM; assay type: in vivo, human
Summary of the method: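 Eight men received up to ~232 MBq IV. Six top-of-skull to mid-thigh PET scans (10 beds × 90 s) started ~1, 20, 40, 60, 120 and 150 min. Two low-dose CTs gave attenuation correction. Urine from voids after scans 4 and 6 was gamma-counted. Organ activities came from PET images; cortical bone from femur shaft density × 2130 cm3. Time-activity curves fitted mono/bi-exponentially or by Riemann sum.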

[6] = 8 male humans, Standard Adult Male phantom
[7] = injected activity of 166.5 MBq (4.5 mCi)

O=C(O)CN(CCN(CC(=O)O)Cc1ccccc1O)Cc1ccccc1O [HBED, N, N’-bis(2-hydroxybenzyl)ethylenediamine-N,N’-diacetic acid]
out complexes DOTA by ([1]; versus DOTA): 99% | out complexes NOTA by ([1]; versus NOTA): 43%

O=C(O)CN1CCN(CC(=O)O)CCN(CC(=O)NC(P(=O)(O)O)P(=O)(O)O)CCN(CC(=O)O)CC1.[68Ga] [[^68Ga]Ga-BPAMD, reference compound]
bone uptake (retention) [2]: 9.2 % injected activity/g

[^68Ga]Ga-3-(3-(((carboxymethyl)(2-((carboxymethyl)(5-(3-((diphosphonomethyl)amino)-3-oxopropyl)-2-hydroxybenzyl)amino)ethyl)amino)methyl)-4-hydroxyphenyl)propanoic acid [[^68Ga]Ga-P15-041]
changes in vital signs before and after injection ([3]; 13 subjects): No clinically significant changes | tolerability / adverse events ([3]; administered to 13 subjects (12 completed protocol)): well-tolerated with no reports of serious adverse events | uptake in bone lesions ([4]; PET/CT, patients with prostate cancer bone metastases): accumulated in known bone lesions; also recorded: lesion uptake consistently above background | activity concentrations in blood and normal bone ([4]; dynamic cohort, n=4, compared to sites of osseous metastasis): low compared to sites of osseous metastasis | clearance from blood and soft tissue ([4]; human PET): cleared rapidly from blood and soft tissue | bone uptake (retention) [2]: 23.5 % injected activity/g | Effective dose equivalent, Mean [5, 6]: 2.31E-02 mSv/MBq | Effective dose, Mean [5, 6]: 0.0173 ± 0.0036 mSv/MBq and 1.73E-02 mSv/MBq | absorbed dose estimate, Adrenals, Mean [5, 6]: 1.02E-02 mSv/MBq | absorbed dose estimate, Brain, Mean [5, 6]: 3.57E-03 mSv/MBq | absorbed dose estimate, Breasts, Mean [5, 6]: 8.07E-03 mSv/MBq | absorbed dose estimate, Gallbladder wall, Mean [5, 6]: 1.03E-02 mSv/MBq | absorbed dose estimate, Heart Wall, Mean [5, 6]: 1.98E-02 mSv/MBq | absorbed dose estimate, Kidneys, Mean [5, 6]: 4.93E-02 mSv/MBq | absorbed dose estimate, Liver, Mean [5, 6]: 8.16E-03 mSv/MBq | absorbed dose estimate, Lower large intestine wall, Mean [5, 6]: 1.29E-02 mSv/MBq | absorbed dose estimate, Lungs, Mean [5, 6]: 1.73E-02 mSv/MBq | absorbed dose estimate, Muscle, Mean [5, 6]: 9.19E-03 mSv/MBq | absorbed dose estimate, Osteogenic cells, Mean [5, 6]: 2.63E-02 mSv/MBq | absorbed dose estimate, Ovaries, Mean [5, 6]: 1.16E-02 mSv/MBq | absorbed dose estimate, Pancreas, Mean [5, 6]: 1.03E-02 mSv/MBq | absorbed dose estimate, Red Marrow, Mean [5, 6]: 8.04E-03 mSv/MBq | absorbed dose estimate, Skin, Mean [5, 6]: 7.85E-03 mSv/MBq | absorbed dose estimate, Small intestine, Mean [5, 6]: 2.41E-02 mSv/MBq | absorbed dose estimate, Spleen, Mean [5, 6]: 1.17E-02 mSv/MBq | absorbed dose estimate, Stomach wall, Mean [5, 6]: 9.77E-03 mSv/MBq | absorbed dose estimate, Testes, Mean [5, 6]: 9.57E-03 mSv/MBq | absorbed dose estimate, Thymus, Mean [5, 6]: 9.26E-03 mSv/MBq | absorbed dose estimate, Thyroid, Mean [5, 6]: 8.92E-03 mSv/MBq | absorbed dose estimate, Total Body, Mean [5, 6]: 1.07E-02 mSv/MBq | absorbed dose estimate, Upper large intestine wall, Mean [5, 6]: 1.97E-02 mSv/MBq | absorbed dose estimate, Uterus, Mean [5, 6]: 1.33E-02 mSv/MBq | absorbed dose estimate, Urinary bladder wall, Mean ([5]; 8 male humans, Standard Adult Male phantom, highest individual organ dose): 0.135 mSv/MBq and 1.35E-01 mSv/MBq | absorbed dose to the kidneys [5, 7]: 8.2 mSv | absorbed dose to the urinary bladder wall [5, 7]: 22.5 mSv | effective dose [5, 7]: 2.9 mSv
